Test results reported in ChEMBL document CHEMBL1133006, “Synthesis and evaluation of several new (2-chloroethyl)nitrosocarbamates as potential anticancer agents” (J Med Chem, 2000).
≈ marks a conversion by molar mass, not a printed value.

Experiments:
SNB-7 [1] = assay: In vitro cytotoxicity was evaluated againstCNS SNB-7 cells; type: functional, cell-based; details: Homo sapiens
In short: (§1)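 Cells dispersed with trypsin/EDTA, suspended at 5 × 10⁴/mL and seeded in 96-well plates. Compounds dissolved in 100% DMSO, diluted in complete medium and added in 100-µL samples, eight replicate wells per concentration. Controls were mock, vehicle (DMSO in medium) and doxorubicin 200 µM. Incubation 72 h, read by XTT or neutral red uptake, IC₅₀ calculated in µM.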

DLD-1 (Homo sapiens) [2] = assay: In vitro cytotoxicity was evaluated against colon DLD-1 cells
SK-MEL-28 [3] = assay: In vitro cytotoxicity was evaluated against melanoma SK-MEL-28 cells; […]; type: functional, cell-based; details: Homo sapiens; in short: as §1
CAKI-1 (Homo sapiens) [4] = assay: In vitro cytotoxicity was evaluated against renal CAKI-1 cells; […]
NCI-H23 [5] = assay: In vitro cytotoxicity was evaluated against lung NCI-H23 cells; type: functional, cell-based; details: Homo sapiens; in short: as §1
Mus sp. [6] = species on record: Mus sp.; assay: Difference in the median of times poststaging for tumors of the treated (T) groups to double in mass twice compared to the median of the control (C) group; type: functional
In short: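 M5076 sarcoma, 5 × 10⁶ cells implanted sc in B6C3F₁ mice (implantation = day 0). Compound given ip on days 10-14 at optimal dosage (≤LD10). T-C is the difference in median time after staging for treated versus control tumors to double in mass twice, in days.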

Mus sp. [7] = assay: Antitumor activity against subcutaneously implanted M5076 murine sarcoma in B6C3F1 mice (5x10E6) at 12.5 mg/kg on day 10 to 14, expressed tumor-free surv/total; 0/5; type: functional; details: route subcutaneous
In short: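 B6C3F1 mice got 5 × 10⁶ M5076 sarcoma cells sc (implant day = day 0). Drug was given ip at 12.5 mg/kg/dose on days 10-14, 5 mice per group. Tumor-free survivors/total were recorded. T-C was the difference in median time after staging for tumors to double in mass twice, treated versus control.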

P388 [8] = assay: Antitumor activity measured by % increase in life span (ILS) of CD2F1 mice implanted with murine leukemia cells expressed as net log cell kill; type: functional, Mus sp.
DLD-1 (Homo sapiens) [9] = assay: In vitro cytotoxicity was evaluated against colon DLD-1 cells; 2 x 10E1
SK-MEL-28 (Homo sapiens) [10] = assay: In vitro cytotoxicity was evaluated against melanoma SK-MEL-28 cells; 1 x 10e1; 1 x 10E1
P388 [11] = assay: Antitumor activity against intraperitoneally implanted P388 murine leukemia in CD2F1 mice with 10E6 at 25 mg/kg on day 1, expressed tumor-free surv/total;0/5; type: functional, Mus sp.; details: route intraperitoneal
SNB-7 [12] = assay: In vitro cytotoxicity was evaluated againstCNS SNB-7 cells; 3 x 10E1; type: functional, cell-based; details: Homo sapiens; in short: as §1
P388 [13] = assay: Antitumor activity was measured by % increase in life span (ILS) of CD2F1 mice implanted with P388 murine leukemia cell at a dose of 25 mg/kg; type: functional, Mus sp.; details: Mus musculus
CAKI-1 (Homo sapiens) [14] = assay: In vitro cytotoxicity was evaluated against renal CAKI-1 cells; 2 x 10E1
SK-MEL-28 (Homo sapiens) [15] = assay: In vitro cytotoxicity was evaluated against melanoma SK-MEL-28 cells; 3 x 10E1
CAKI-1 (Homo sapiens) [16] = assay: In vitro cytotoxicity was evaluated against renal CAKI-1 cells
DLD-1 [17] = assay: In vitro cytotoxicity was evaluated against colon DLD-1 cells; 4 x 10E1; type: functional, cell-based; details: Homo sapiens; in short: as §1
SK-MEL-28 (Homo sapiens) [18] = assay: In vitro cytotoxicity was evaluated against melanoma SK-MEL-28 cells; 2 x 10E1
NCI-H23 [19] = assay: In vitro cytotoxicity was evaluated against lung NCI-H23 cells; 1 x 10E1; type: functional, cell-based; details: Homo sapiens; in short: as §1
CAKI-1 (Homo sapiens) [20] = assay: In vitro cytotoxicity was evaluated against renal CAKI-1 cells; 3 x 10E1
DLD-1 (Homo sapiens) [21] = assay: In vitro cytotoxicity was evaluated against colon DLD-1 cells; 1 x 10E1
DLD-1 (Homo sapiens) [22] = assay: In vitro cytotoxicity was evaluated against colon DLD-1 cells; 3 x 10E1
NCI-H23 [23] = assay: In vitro cytotoxicity was evaluated against lung NCI-H23 cells; 3 x 10E1; type: functional, cell-based; details: Homo sapiens; in short: as §1
SK-MEL-28 (Homo sapiens) [24] = assay: In vitro cytotoxicity was evaluated against melanoma SK-MEL-28 cells
DLD-1 [25] = assay: In vitro cytotoxicity was evaluated against colon DLD-1 cells; 2 x 10E1; type: functional, cell-based; details: Homo sapiens; in short: as §1
SK-MEL-28 [26] = assay: In vitro cytotoxicity was evaluated against melanoma SK-MEL-28 cells; 1 x 10E1; type: functional, cell-based; details: Homo sapiens; in short: as §1
CAKI-1 = assay: In vitro cytotoxicity was evaluated against renal CAKI-1 cells; 3 x 10E1; type: functional, cell-based; details: Homo sapiens; in short: as §1
SNB-7 [27] = assay: In vitro cytotoxicity was evaluated againstCNS SNB-7 cells; 1 x 10E1; type: functional, cell-based; details: Homo sapiens; in short: as §1

`O=NN(CCCl)C(=O)OCc1ccccc1[N+](=O)[O-]` gave an IC50 (SNB-7 [1]) of 1 µg/mL (≈ 3.48 µM), an IC50 (DLD-1 (Homo sapiens) [2]) of 6 µg/mL and an IC50 (SK-MEL-28 [3]) of 40 µg/mL (≈ 139 µM). It also gave an IC50 (CAKI-1 (Homo sapiens) [4]) of 40 µg/mL (≈ 139 µM) and an IC50 (NCI-H23 [5]) of 3 µg/mL (≈ 10.4 µM).

For `CC(=O)Oc1ccc(COC(=O)N(CCCl)N=O)cc1`, the T-C (Mus sp. [6]) was 3, the Survivial / total (Mus sp. [7]) was 0 and the “Net log cell kill” value (P388 [8]) was -0.3. For the same molecule, the IC50 (DLD-1 (Homo sapiens) [9]) was 20 µg/mL (≈ 66.5 µM), the IC50 (SK-MEL-28 (Homo sapiens) [10]) was 10 µg/mL (≈ 33.3 µM) and the Survivial / total (P388 [11]) was 0. The IC50 (NCI-H23 [5]) was 6 µg/mL (≈ 20 µM), the IC50 (SNB-7 [12]) was 30 µg/mL (≈ 99.8 µM) and the ILS at 25 mg/kg (P388 [13]) was 4%. It also gave an IC50 (CAKI-1 (Homo sapiens) [14]) of 20 µg/mL (≈ 66.5 µM).

For `O=NN(CCCl)C(=O)Oc1cncnc1`, the IC50 (SNB-7 [1]) was 6 µg/mL (≈ 26 µM), the IC50 (SK-MEL-28 (Homo sapiens) [15]) was 30 µg/mL (≈ 130 µM) and the IC50 (CAKI-1 (Homo sapiens) [16]) was 6 µg/mL. It also gave an IC50 (NCI-H23 [5]) of 2 µg/mL (≈ 8.67 µM) and an IC50 (DLD-1 [17]) of 40 µg/mL (≈ 173 µM).

`CC(=O)Oc1ccccc1COC(=O)N(CCCl)N=O` gave an IC50 (SK-MEL-28 (Homo sapiens) [18]) of 20 µg/mL (≈ 66.5 µM), an IC50 (SNB-7 [1]) of 6 µg/mL (≈ 20 µM) and an IC50 (NCI-H23 [19]) of 10 µg/mL. It also gave an IC50 (CAKI-1 (Homo sapiens) [20]) of 30 µg/mL (≈ 99.8 µM) and an IC50 (DLD-1 (Homo sapiens) [21]) of 10 µg/mL (≈ 33.3 µM).

With `O=NN(CCCl)C(=O)Oc1cccnc1` the IC50 (CAKI-1 (Homo sapiens) [20]) was > 30 µg/mL, the IC50 (DLD-1 (Homo sapiens) [22]) was > 30 µg/mL and the IC50 (SK-MEL-28 (Homo sapiens) [15]) was > 30 µg/mL. The IC50 (NCI-H23 [23]) was > 30 µg/mL and the IC50 (SNB-7 [12]) was > 30 µg/mL.

With `O=NN(CCCl)C(=O)OCc1ccc([N+](=O)[O-])cc1` the IC50 (SNB-7 [1]) was 1 µg/mL (≈ 3.48 µM), the IC50 (DLD-1 (Homo sapiens) [2]) was 5 µg/mL and the IC50 (CAKI-1 (Homo sapiens) [16]) was 3 µg/mL. For the same molecule, the IC50 (NCI-H23 [5]) was 1 µg/mL (≈ 3.48 µM) and the IC50 (SK-MEL-28 (Homo sapiens) [24]) was 1 µg/mL.

In the case of `CC(=O)OCC1OC(OC(=O)N(CCCl)N=O)C(OC(C)=O)C(OC(C)=O)C1OC(C)=O` (stereo not given), the IC50 (DLD-1 [25]) is reported as 20 µg/mL (≈ 41.4 µM), the IC50 (SK-MEL-28 [26]) is reported as 10 µg/mL (≈ 20.7 µM) and the IC50 (CAKI-1) is reported as > 30 µg/mL. For the same molecule, the IC50 (NCI-H23 [5]) was 3 µg/mL (≈ 6.21 µM) and the IC50 (SNB-7 [27]) was 10 µg/mL.

With `Nc1ccn([C@@H]2O[C@H](CO)[C@@H](O)[C@@H]2O)c(=O)n1` [CYTARABINE] the IC50 (DLD-1 (Homo sapiens) [2]) was > 5000 nM, the IC50 (NCI-H23 [19]; read-out: IC50) was 1000 nM and the IC50 (CAKI-1 (Homo sapiens) [16]) was > 5000 nM. For the same molecule, the IC50 (SNB-7 [27]; read-out: IC50) was 1000 nM and the IC50 (SK-MEL-28 (Homo sapiens) [24]) was 1000 nM.
